Shown are actives, neighbours in structure and some others; about 2.2% of the full set was active somewhere.
FXIIa inh: human FXIIa protease inhibitors, primary screen, biochemical, 1536-well. inhibition, % at 5 µM. purified FXIIa, Boc-QGR-AMC fluorogenic substrate, 2 h. 0.3% of 220,000 active; in the data active = inhibition above about 40%;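 also: 0% = enzyme with no compound and 100% = blank without enzyme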
Target sequence (P00748 20-372 limits assumed): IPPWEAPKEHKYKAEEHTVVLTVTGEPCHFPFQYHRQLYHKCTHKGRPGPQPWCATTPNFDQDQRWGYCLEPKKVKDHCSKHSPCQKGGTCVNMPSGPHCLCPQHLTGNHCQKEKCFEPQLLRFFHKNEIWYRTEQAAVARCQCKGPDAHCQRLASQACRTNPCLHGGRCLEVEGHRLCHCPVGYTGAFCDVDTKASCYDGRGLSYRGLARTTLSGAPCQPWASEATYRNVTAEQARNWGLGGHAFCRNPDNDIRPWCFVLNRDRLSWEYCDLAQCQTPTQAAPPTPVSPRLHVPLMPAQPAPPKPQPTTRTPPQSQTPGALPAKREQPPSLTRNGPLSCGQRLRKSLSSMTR
Target sequence (P00748 373-615 limits assumed): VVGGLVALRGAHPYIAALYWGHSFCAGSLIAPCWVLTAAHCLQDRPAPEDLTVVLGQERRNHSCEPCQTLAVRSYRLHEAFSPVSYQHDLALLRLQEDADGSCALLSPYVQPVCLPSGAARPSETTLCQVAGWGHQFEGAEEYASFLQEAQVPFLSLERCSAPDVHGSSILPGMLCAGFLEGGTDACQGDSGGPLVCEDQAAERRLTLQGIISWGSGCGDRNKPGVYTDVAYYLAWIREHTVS
thrombin 1536: human alpha-thrombin inhibitors, primary screen, counter-screen for coagulation protease inhibitor project, biochemical, 1536-well, fluorogenic AMC substrate | Prothrombin (Homo sapiens), P00734 | Boc-VPR-AMC fluorogenic substrate cleavage | inhibition, % at 5 µM | 0.26% of 220,000 active;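 active = inhibition at or above 40%; inactive = inhibition below 40%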;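 also: 0% = enzyme with no compound and 100% = wells without enzyme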
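Test system: human alpha-thrombin protein / Dosing: one concentration per compound, 5 µM, with 0.2% DMSO / Medium: pH 7.5 Tris-saline with Tween 20 / Benchmarks: no-compound enzyme wells and no-enzyme blanks / Read-out basis: percent inhibition of thrombin substrate cleavage / Timing: reaction at room temperature / Measured by: fluorescence, ex 355 nm, em 460 nm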
FXIa inh: human FXIa protease inhibitors, primary screen, biochemical, 1536-well; Coagulation factor XI (Homo sapiens), P03951; purified FXIa, Boc-Glu-Ala-Arg-AMC fluorogenic substrate; inhibition, % at 5 µM; 0.14% of 220,000 active;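 active = inhibition of at least 40%; inactive = inhibition below 40%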;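 also: fluorescence of freed AMC excited at 355 nm; 0% = enzyme without compound and 100% = no enzyme blank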
Wee1 degr inh: Wee1 degradation inhibitors, primary screen, cell-based, HeLa, Wee1K328M-luciferase, luminescence; HeLa Luc-Wee1K328M stability; 100% = proteasome inhibitor MG132 effect; reporter increase, % at 5 µM; 1.2% of 220,000 active; AID 1321, 2008;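 active = activation above the mean of all tested compounds plus 3 SD, set per screening run, cut at about 8.8% in these data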;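 also: cells exposed to compound for 20 h before luminescence read; 0% = DMSO alone and 100% = MG132 at 30 µM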
hK5 inh: human KLK5 protease inhibitors, primary screen, biochemical, 1536-well | inhibition, % at 5 µM | Kallikrein-5 (Homo sapiens), Q9Y337 | 0.59% of 210,000 active | recombinant hK5, fluorogenic AMC substrate cleavage | AID 873, 2007;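 active = inhibition of 40% or more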;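 also: 0% = enzyme controls without compound and 100% = no-enzyme blanks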
Wee1 degr conf: Wee1 degradation inhibitors, confirmation, cell-based, HeLa, Wee1K328M-luciferase, luminescence, triplicate; 4% of 1,100 active; shares compounds with Wee1 degr inh; HeLa Luc-Wee1K328M degradation; vehicle 0%, proteasome-blocked wells 100%; AID 1410, 2008; activation, % at 5 µM; in the data active = activation above about 8.9%
* hit, by the source's call; . = no result shown.

SMILES | FXIIa inh | thrombin 1536 | FXIa inh | Wee1 degr inh | hK5 inh | Wee1 degr conf
CCn1c(O)c(C=Nc2ccccc2)oc1=S | 8 | -4 | -5 | 14* | -13 | 0
COc1ccc(C2/C(=C(/O)c3ccc(C)cc3)C(=O)C(=O)N2C)cc1 (stereo not given) | 5 | -2 | 4 | 0 | -31 | .
COc1ccc(CCN2C(=O)N(c3ccc(OC)cc3)C(=O)C2CC(=O)Nc2ccccc2)cc1 (stereo not given) | 8 | -4 | 1 | 21* | 4 | 2
CCCCS(=O)(=O)/C=C\C=C/S(=O)(=O)CCCC | 10 | -6 | -3 | 19* | -14 | 12*
O=C(N=C1SCC(=O)N1c1ccccc1Cl)c1ccco1 | -2 | -7 | -5 | 14* | -18 | 5
Cc1nnc(SC(C)C(=O)Nc2c(C)n(C)n(-c3ccccc3)c2=O)n1N (stereo not given) | 12 | 1 | 5 | 2 | 0 | .
Cc1ccc(S(=O)(=O)NC(CC(=O)NCc2ccco2)c2ccco2)cc1 (stereo not given) | -2 | 7 | -13 | 2 | -30 | .
Cc1ccc(-n2cccn2)c(CN2CCC(CO)(CCc3ccccc3)CC2)c1 | 9 | -3 | -2 | 18* | 2 | -1
CC(C)N(C(=S)NC1CCCCC1)c1ccccc1 | 9 | -3 | -1 | 3 | 4 | .
O=C1CCCN1CCC12CC3CC(CC(C3)C1)C2 | 7 | 1 | 4 | 12* | 1 | 2
Cc1onc(-c2ccccc2)c1C(=O)NCc1ccco1 | 13 | 0 | -1 | -1 | 6 | .
O=C(NCCc1ccccc1)c1c(F)c(F)c(F)c(F)c1F | 3 | -3 | 7 | 24* | -7 | -1
COC(=O)C1=C(N)Oc2cc(C)n(Cc3ccncc3)c(=O)c2C1c1cccnc1 (stereo not given) | . | . | . | 14* | . | 0
COC(=O)c1cc2c(C)[nH]c(C)c2cc(C(=O)OC)c1=O | 5 | -4 | 2 | 1 | -9 | .
O=C(C1CC1)N1CCc2cc(S(=O)(=O)N3CCOCC3)ccc21 | 1 | -7 | -32 | -1 | 3 | .
Cc1c(NC(=O)COC(=O)c2ccccc2Cl)c(=O)n(-c2ccccc2)n1C | 7 | -10 | -2 | 2 | 2 | .
CN1CCN(C(=O)c2ccc(C(C)(C)C)cc2)CC1 | 14 | 2 | -1 | -1 | -8 | .
COc1ccc(-c2cc(=O)oc3cc(OCC(C)=O)ccc23)cc1 | 5 | -4 | 1 | 17* | -18 | 1
CCOC(=O)c1cc[nH]c1CC(=O)NC | 9 | 4 | -2 | 0 | -6 | .
O=c1c(Cc2c(F)cccc2Cl)c(O)ccn1CCCN1CCOCC1 | 3 | -9 | -5 | 0 | -4 | .
CCOC(=O)N1CCN(c2ccccc2O)CC1 | 9 | -6 | 2 | 1 | -12 | .
CCOc1ccc(C(=O)NCCC2=CCCCC2)cc1OCC | -5 | 0 | -6 | -3 | -19 | .
Cc1ccc(S(=O)(=O)n2nc(-c3cccnc3)nc2N)cc1 | 18 | 4 | 8 | 2 | -12 | .
CCN1CCCC1CNCc1ccc(OCc2ccc(Cl)nc2)c(OC)c1 (stereo not given) | 7 | 3 | 1 | 15* | 2 | 4
Cc1cccc(OCC(=O)O/N=C(\N)c2ccccn2)c1C | 6 | -1 | -5 | 11* | -5 | 4
SMILES | FXIIa inh | thrombin 1536 | FXIa inh | Wee1 degr inh | hK5 inh | Wee1 degr conf
O=C(NC1CCCC1)C(=O)N(c1ccccc1F)C(C(=O)NCC1CCCO1)c1cccs1 (stereo not given) | 5 | 6 | -3 | -2 | 0 | .
NNc1ccc(Cl)nn1 | 4 | -2 | -5 | -3 | 3 | .
CCCS(=O)(=O)N1CCN(S(=O)(=O)c2ccccc2[N+](=O)[O-])CC1 | 2 | 0 | -3 | 11* | -8 | -1
CN1/C(=C\C(=O)c2cccnc2)Sc2ccccc21 | 8 | -10 | -1 | 13* | 4 | 5
CN(C)c1ccc(C(CNS(=O)(=O)c2ccc(F)c(F)c2)c2c[nH]c3ccccc23)cc1 (stereo not given) | 13 | -4 | 3 | 11* | -14 | 0
Cc1ccc(/C=N/NC(=O)c2ccncc2)o1 | 14 | -4 | 8 | 13* | -11 | 3
O=C(Oc1nsnc1N1CCOCC1)N1CCCC1 | . | . | . | 0 | . | .
CCN1CCN(CCNC(=O)c2ccc(/C=C3\Sc4ccccc4N(Cc4ccccc4F)C3=O)cc2)CC1 | 5 | -21 | -10 | -3 | -7 | .
CCOc1ccccc1NC(=S)NCc1ccco1 | 18 | 17 | -2 | 12* | 45* | -1
O=C(N/N=C/c1ccc2ncccc2c1)c1ccco1 | . | -4 | -1 | 13* | -2 | -4
Cc1ccc(/C=C/C(=O)NCCCc2ccccc2)cc1 | 4 | 8 | 0 | 19* | 5 | -1
CCCCN(C)C1CCN(C(=S)Nc2cccc(SC)c2)CC1 | 7 | -4 | 0 | 3 | . | .
COc1ccc(CN(C(=O)c2ccco2)c2ccc(C)c(C)c2)cc1 | 10 | -2 | 3 | -2 | -3 | .
Cn1cccc1/C=N/N1CCN(c2ccccc2)CC1 | 3 | -6 | -5 | -3 | -9 | .
CC1CCc2nc(NC(=O)CSc3nc4ccccc4o3)sc2C1 (stereo not given) | -6 | -2 | 1 | -1 | 1 | .
CC(=O)n1nc(-c2cccnc2)nc1NCc1cccs1 | 8 | . | 1 | 0 | 2 | .
Cc1c(NC(=O)CC(=O)Nc2c(C)n(C)n(-c3ccccc3)c2=O)c(=O)n(-c2ccccc2)n1C | -2 | -5 | -9 | -3 | 5 | .
CCOC(=O)C(C)Sc1nc2c(c(=O)[nH]c(=O)n2C)n1C/C=C(/C)Cl (stereo not given) | 14 | 2 | -1 | 12* | 3 | -3
COc1cccc(N2CCCn3c2nc2c3c(=O)n(CCN3CCOCC3)c(=O)n2C)c1 | 23 | -6 | 2 | -5 | -10 | .
Cn1cc(Cl)c(C(=O)NC(=S)Nc2sc3c(c2C#N)CCCCC3)n1 | 8 | -8 | 4 | 4 | -20 | .
C=CCN(CC=C)C(=S)Nc1ccc(OC)c(OC)c1 | 7 | -2 | -5 | -5 | -2 | .
